Source: ChEMBL document CHEMBL1137722, “Synthesis and pharmacological evaluation of a novel series of 5-(substituted)aryl-3-(3-coumarinyl)-1-phenyl-2-pyrazolines as novel anti-inflammatory and analgesic agents” (Eur J Med Chem, 2009)

Legend:
Mus musculus [1] = experiment: Acute toxicity in albino mouse assessed as behavioral response up to 2000 mg/kg, po after 24 hrs; format: organism-based; design: dose 2000 mg/kg, route oral; conditions: in vivo
Method in brief: (§1)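 Albino mice of either sex (20–25 g), 12 groups of six, fasted 24 h with water available. Given oral doses rising through 10, 20, 100, 200, 1000 and 2000 mg/kg. Watched continuously for 3 h for behavioural, neurological and autonomic signs, then every 30 min for the next 3 h, then up to 24 h or until death. Guideline: OECD.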

Rattus norvegicus [2] = experiment: Antiinflammatory activity in albino rat acute inflammatory model assessed as inhibition of carrageenan-induced paw edema at 200 mg/kg, po dosed 1 hr before carrageenan challenge measured after 2 hrs relative to control; format: functional
Method in brief: (§2)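 Male albino rats (170–220 g), fasted at least 12 h with water available, groups of six. Oral dosing with 0.5% sodium CMC vehicle control. One hour later, 0.05 ml of 1% carrageenan was injected subplantar into the left hind paw. Paw volume was measured by digital plethysmometer at 0, 2 and 4 h. % inhibition = [1 − treated/control edema volume] × 100, n=6.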

Rattus norvegicus [3] = experiment: Antiinflammatory activity in albino rat acute inflammatory model assessed as inhibition of carrageenan-induced paw edema at 200 mg/kg, po dosed 1 hr before carrageenan challenge measured after 4 hrs relative to control; format: functional; method in brief: as §2
Mus musculus [4] = experiment: Acute toxicity in albino mouse assessed as mortality up to 2000 mg/kg, po after 24 hrs; format: organism-based; design: dose 2000 mg/kg, route oral; conditions: in vivo; method in brief: as §1
Rattus norvegicus [5] = experiment: Antipyretic activity in yeast-induced pyrexia albino rat model assessed as temperature index measured by sum of mean rectal temperature changes from 0 to 5 hrs at 135 mg/kg, po administered 30 mins after 18 hrs of yeast challenge (Rvb=39.0 degC); format: functional
Rattus norvegicus [6] = experiment: Antipyretic activity in yeast-induced pyrexia albino rat model assessed as mean rectal temperature at 135 mg/kg, po administered 30 mins after 18 hrs of yeast challenge measured after 3 hrs postdosing (Rvb=38.9 degC); format: functional
Rattus norvegicus [7] = experiment: Antipyretic activity in yeast-induced pyrexia albino rat model assessed as mean rectal temperature at 135 mg/kg, po administered 30 mins after 18 hrs of yeast challenge measured after 1 hr postdosing (Rvb=39.4 degreeC); format: functional
Rattus norvegicus [8] = experiment: Antipyretic activity in yeast-induced pyrexia albino rat model assessed as mean rectal temperature at 135 mg/kg, po administered 30 mins after 18 hrs of yeast challenge measured after 4 hrs postdosing (Rvb=38.7 degC); format: functional
Rattus norvegicus [9] = experiment: Antipyretic activity in yeast-induced pyrexia albino rat model assessed as mean rectal temperature at 135 mg/kg, po administered 30 mins after 18 hrs of yeast challenge measured after 5 hrs postdosing (Rvb=38.2 degC); format: functional
Rattus norvegicus [10] = experiment: Antipyretic activity in yeast-induced pyrexia albino rat model assessed as mean rectal temperature at 135 mg/kg, po administered 30 mins after 18 hrs of yeast challenge measured after 2 hrs postdosing (Rvb=39.2 degC); format: functional
Rattus norvegicus [11] = experiment: Gastrointestinal toxicity in starved po dosed albino rat stress model assessed as ulcer index after 7 hrs; format: organism-based; conditions: in vivo
Method in brief: (§3)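 Albino rats of either sex, 170–250 g, six per group, starved 48 h with water ad libitum. Dosed orally as a suspension in 0.5% sodium CMC, test compounds at 200 mg/kg b.w. Killed 7 h later. Stomach opened along the greater curvature and everted. Ulcer index from lesion counts in five size classes, ranging from pinpoint to >4 mm diameter.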

Mus musculus [12] = experiment: Analgesic activity in albino mouse assessed as protection against glacial acetic acid-induced writhing response at 30 mg/kg, po pretreated 0.5 hrs before glacial acetic acid challenge measured for 15 mins; format: functional
Method in brief: (§4)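 Albino mice of either sex (20–25 g). Mice were pre-screened the day before for writhing, and only responders were used. Compound was given orally as a suspension in 0.5% sodium CMC 30 min before glacial acetic acid challenge. Stretching episodes were counted for 15 min. Results are the group mean, n=6, with % protection against control.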

Rattus norvegicus [13] = experiment: Antiinflammatory activity in albino rat acute inflammatory model assessed as inhibition of carrageenan-induced paw edema at 13.5 mg/kg, po dosed 1 hr before carrageenan challenge measured after 2 hrs relative to control; format: functional; method in brief: as §2
Rattus norvegicus [14] = experiment: Antiinflammatory activity in albino rat chronic arthritis model assessed as inhibition of Freund's adjuvant-induced paw edema at 13.5 mg/kg, po administered on day 16 to 19 post Freund's adjuvant challenge measured on day 19 relative to control; format: functional
Method in brief: (§5)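 Male albino rats (150–230 g) received 0.1 ml heat-killed M. tuberculosis (Freund's complete adjuvant) into the left hind footpad on day 1. Rats with developed arthritis on day 15 were split into groups of six. Dosing was oral, days 16–19, with 1 ml 0.5% sodium CMC as control. Paw volume, body weight and secondary lesions were recorded daily. % inhibition was calculated from day 15, n=6.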

Rattus norvegicus [15] = experiment: Antiinflammatory activity in albino rat acute inflammatory model assessed as inhibition of carrageenan-induced paw edema at 13.5 mg/kg, po dosed 1 hr before carrageenan challenge measured after 4 hrs relative to control; format: functional; method in brief: as §2
[16] = Acute toxicity in po dosed albino mouse assessed as maximum tolerated dose; format: organism-based; conditions: in vivo; method in brief: as §1
Rattus norvegicus [17] = experiment: Antipyretic activity in yeast-induced pyrexia albino rat model assessed as temperature index measured by sum of mean rectal temperature changes from 0 to 5 hrs at 200 mg/kg, po administered 30 mins after 18 hrs of yeast challenge (Rvb=39.4 degreeC); format: functional
Rattus norvegicus [18] = experiment: Antipyretic activity in yeast-induced pyrexia albino rat model assessed as mean rectal temperature at 200 mg/kg, po administered 30 mins after 18 hrs of yeast challenge measured after 2 hrs postdosing (Rvb=39.2 degC); format: functional
Rattus norvegicus [19] = experiment: Antiinflammatory activity in albino rat chronic arthritis model assessed as inhibition of Freund's adjuvant-induced paw edema at 200 mg/kg, po administered on day 16 to 19 post Freund's adjuvant challenge measured on day 19 relative to control; format: functional; method in brief: as §5
Rattus norvegicus [20] = experiment: Antipyretic activity in yeast-induced pyrexia albino rat model assessed as mean rectal temperature at 200 mg/kg, po administered 30 mins after 18 hrs of yeast challenge measured after 3 hrs postdosing (Rvb=38.9 degC); format: functional
Rattus norvegicus [21] = experiment: Antipyretic activity in yeast-induced pyrexia albino rat model assessed as mean rectal temperature at 200 mg/kg, po administered 30 mins after 18 hrs of yeast challenge measured after 1 hr postdosing (Rvb=39.4 degC); format: functional
Rattus norvegicus [22] = experiment: Gastrointestinal toxicity in starved albino rat stress model assessed as ulcer index at 200 mg/kg, po after 7 hrs; format: organism-based; design: dose 200 mg/kg, route oral; conditions: in vivo; method in brief: as §3
Rattus norvegicus [23] = experiment: Antipyretic activity in yeast-induced pyrexia albino rat model assessed as mean rectal temperature at 200 mg/kg, po administered 30 mins after 18 hrs of yeast challenge measured after 4 hrs postdosing (Rvb=38.7 degC); format: functional
Mus musculus [24] = experiment: Analgesic activity in albino mouse assessed as protection against glacial acetic acid-induced writhing response at 200 mg/kg, po pretreated 0.5 hrs before glacial acetic acid challenge measured for 15 mins; format: functional; method in brief: as §4
Rattus norvegicus [25] = experiment: Antipyretic activity in yeast-induced pyrexia albino rat model assessed as mean rectal temperature at 200 mg/kg, po administered 30 mins after 18 hrs of yeast challenge measured after 5 hrs postdosing (Rvb=38.2 degC); format: functional
Rattus norvegicus [26] = experiment: Antipyretic activity in yeast-induced pyrexia albino rat model assessed as temperature index measured by sum of mean rectal temperature changes from 0 to 5 hrs at 200 mg/kg, po administered 30 mins after 18 hrs of yeast challenge (Rvb=39.3 degC); format: functional
Rattus norvegicus [27] = experiment: Antipyretic activity in yeast-induced pyrexia albino rat model assessed as temperature index measured by sum of mean rectal temperature changes from 0 to 5 hrs at 200 mg/kg, po administered 30 mins after 18 hrs of yeast challenge (Rvb=39.2 degC); format: functional
Rattus norvegicus [28] = experiment: Antipyretic activity in yeast-induced pyrexia albino rat model assessed as temperature index measured by sum of mean rectal temperature changes from 0 to 5 hrs at 200 mg/kg, po administered 30 mins after 18 hrs of yeast challenge (Rvb=39.6 degC); format: functional

| SMILES | Activity (Mus musculus [1]) | inhibition in vivo at 200 mg/kg (Rattus norvegicus [2]) [%] | inhibition in vivo at 200 mg/kg (Rattus norvegicus [3]) [%] | Activity (Mus musculus [4]) | MTD [16] [mg/kg] | further results |
| --- | --- | --- | --- | --- | --- | --- |
| COc1ccc([C@H]2CC(c3cc4ccccc4oc3=O)=NN2c2ccccc2)cc1 | Toxic | 24.8 | 36.2 | Non-toxic |  |  |
| CC(=O)Nc1ccc(O)cc1 [ACETAMINOPHEN] |  |  |  |  |  | Activity (Rattus norvegicus [5]): -6.7 °C; Activity (Rattus norvegicus [6]): 37.6 °C; Activity (Rattus norvegicus [7]): 38.4 °C; Activity (Rattus norvegicus [8]): 37.3 °C; Activity (Rattus norvegicus [9]): 37 °C; Activity (Rattus norvegicus [10]): 38 °C |
| O=c1oc2ccccc2cc1C1=NN(c2ccccc2)[C@@H](/C=C/c2ccccc2)C1 | Toxic | 26.7 | 42.5 | Non-toxic |  |  |
| Cc1ccc([C@H]2CC(c3cc4ccccc4oc3=O)=NN2c2ccccc2)cc1 | Toxic | 30.1 | 38 | Non-toxic |  |  |
| CC(=O)Oc1ccccc1C(=O)O [ASPIRIN] |  |  |  |  |  | UI (Rattus norvegicus [11]): 4.33; Activity (Mus musculus [12]): 67% |
| O=C(O)Cc1ccccc1Nc1c(Cl)cccc1Cl [DICLOFENAC] |  |  |  |  |  | inhibition in vivo at 13.5 mg/kg (Rattus norvegicus [13]): 63.7%; inhibition in vivo at 13.5 mg/kg (Rattus norvegicus [14]): 53%; inhibition in vivo at 13.5 mg/kg (Rattus norvegicus [15]): 78.7% |
| O=c1oc2ccccc2cc1C1=NN(c2ccccc2)[C@@H](c2ccc(O)cc2)C1 |  | 28.8 | 34.6 | Non-toxic | 2000 |  |
| O=c1oc2ccccc2cc1C1=NN(c2ccccc2)[C@@H](c2ccc(F)cc2)C1 |  | 44.9 | 66.7 | Non-toxic | 2000 | Activity (Rattus norvegicus [17]): -6.6 °C; Activity (Rattus norvegicus [18]): 38.3 °C; inhibition in vivo at 200 mg/kg (Rattus norvegicus [19]): 40.5%; Activity (Rattus norvegicus [20]): 37.9 °C; Activity (Rattus norvegicus [21]): 39.2 °C; UI (Rattus norvegicus [22]): 1.66; Activity (Rattus norvegicus [23]): 37.7 °C; Activity (Mus musculus [24]): 55%; Activity (Rattus norvegicus [25]): 37.1 °C |
| O=c1oc2ccccc2cc1C1=NN(c2ccccc2)[C@@H](c2ccc(Cl)cc2)C1 |  | 39.2 | 64.7 | Non-toxic | 2000 | Activity (Rattus norvegicus [18]): 38.9 °C; Activity (Rattus norvegicus [26]): -3.9 °C; inhibition in vivo at 200 mg/kg (Rattus norvegicus [19]): 39.1%; Activity (Rattus norvegicus [20]): 38.5 °C; Activity (Rattus norvegicus [21]): 39.1 °C; UI (Rattus norvegicus [22]): 2.33; Activity (Rattus norvegicus [23]): 38.1 °C; Activity (Mus musculus [24]): 41%; Activity (Rattus norvegicus [25]): 38 °C |
| CN(C)c1ccc([C@H]2CC(c3cc4ccccc4oc3=O)=NN2c2ccccc2)cc1 | Toxic | 28.4 | 40.1 | Non-toxic |  |  |
| O=c1oc2ccccc2cc1C1=NN(c2ccccc2)[C@@H](c2ccccc2)C1 |  | 27.2 | 32.7 | Non-toxic | 2000 |  |
| O=c1oc2ccccc2cc1C1=NN(c2ccccc2)[C@@H](c2ccccc2[N+](=O)[O-])C1 | Toxic | 24.7 | 26.6 | Non-toxic |  |  |
| O=c1oc2ccccc2cc1C1=NN(c2ccccc2)[C@@H](c2ccc(Cl)cc2Cl)C1 |  | 56.7 | 67.5 | Non-toxic | 2000 | Activity (Rattus norvegicus [18]): 38.6 °C; inhibition in vivo at 200 mg/kg (Rattus norvegicus [19]): 45.4%; Activity (Rattus norvegicus [20]): 38.1 °C; Activity (Rattus norvegicus [21]): 38.9 °C; UI (Rattus norvegicus [22]): 2.67; Activity (Rattus norvegicus [23]): 37.8 °C; Activity (Mus musculus [24]): 59%; Activity (Rattus norvegicus [27]): -5.4 °C; Activity (Rattus norvegicus [25]): 37.2 °C |
| COc1cccc([C@H]2CC(c3cc4ccccc4oc3=O)=NN2c2ccccc2)c1 |  | 38.3 | 61.5 | Non-toxic | 2000 | Activity (Rattus norvegicus [18]): 38.8 °C; inhibition in vivo at 200 mg/kg (Rattus norvegicus [19]): 20.9%; Activity (Rattus norvegicus [20]): 38.6 °C; Activity (Rattus norvegicus [21]): 39.4 °C; UI (Rattus norvegicus [22]): 2.12; Activity (Rattus norvegicus [23]): 38.2 °C; Activity (Mus musculus [24]): 35%; Activity (Rattus norvegicus [28]): -5.1 °C; Activity (Rattus norvegicus [25]): 37.9 °C |
| O=c1oc2ccccc2cc1C1=NN(c2ccccc2)[C@@H](c2cccc([N+](=O)[O-])c2)C1 | Toxic | 26.1 | 31.2 | Non-toxic |  |  |
